Compounds with a hit are over-represented: about 3.6% of the library has one in this group of screens.
Beta cell apopt – beta cell apoptosis inhibition. 300,000 tested, 0.8% active. INS-1E cytokine-induced death, ATP luminescence, 48 h; percent of positive-control rescue, neutral wells zero. protection from apoptosis, % (test concentration not listed). AID 435005;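 active means Every replicate reaches about 75%, or at least half do and their mean reaches it too, limit read from the data; inconclusive means At least half of replicates reach the limit but their mean does not; inactive means Under half of replicates reach the limit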;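 further: 0% = cytokine-treated negative control wells and 100% = positive control rescue; higher means more ATP so stronger rescue from cytokine killing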
SKKanGAS inh – inhibitors of SKKanGAS S. pyogenes growth in kanamycin (SK-promoter or general growth effect); BacTiter-Glo, 6 h; inhibition, % at 7.5 µM; 300,000 tested, 1.3% active; AID 1662;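 active means mean replicate score, as percent of positive control median, at least 50; inconclusive means mean below 50 but one replicate at or above 50; inactive means mean and every replicate below 50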;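 further: strain carries kanamycin resistance gene driven by streptokinase promoter and grows in 40 µg/ml kanamycin; loss of luminescence reflects streptokinase promoter inhibition or plain growth inhibition; 0% = median of DMSO wells and 100% = positive control at its reference dose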
T cruzi inh – T. cruzi replication inhibition | T. cruzi beta-gal in NIH3T3, luminescence, 90 h | AID 1885 | 300,000 tested, 1.4% active | inhibition, % (no concentration beside the values);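 active means mean inhibition across valid replicates above about 55%, limit read from the data; inconclusive means mean below that limit but half or more replicates reach it; inactive means mean below it, under half of replicates reach it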;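 further: signal also drops with host cell toxicity which is not excluded here; 0% = plate median of DMSO wells and 100% = zero luminescence signal; higher percent means less beta-gal luminescence so fewer parasites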
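Assay system: NIH/3T3 fibroblasts plus reporter T. cruzi. Amount: NIH/3T3 cells, 5,000 per well. Buffer or medium: DMEM, 2% fetal bovine serum. Doses: compound pinned at 50 nL/well, DMSO. Schedule: ≥90 h infection period, 3 h prior cell attachment. Signal: luminescent β-galactosidase signal after 60 min lysis. Read-out: parasite load inhibition, %.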
HIF act – HIF pathway transcriptional activation. U2OS HRE-luciferase reporter, luminescence; normalized: DMSO 0%, desferrioxamine 100%. activation, % at 7.5 µM (by protocol). 300,000 tested, 0.32% active;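 active means mean activation of at least 10% of the iron chelator positive control signal, with at least half of replicates also reaching 10%; inconclusive means mean and replicate majority disagree about reaching 10%; inactive means mean and most replicates under 10%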
PfHsp90 yeast 2 – inhibits growth of yeast expressing Plasmodium falciparum Hsp90; S. cerevisiae expressing PfHsp90, BacTiter-Glo ATP, 48 h; yeast lacking PDR1 and PDR3 efflux regulators; inhibition, % at 9.4 µM; 310,000 tested, 0.32% active;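 active means every replicate shows inhibition above about 80%, whatever the replicate mean, limit read from the data; inconclusive means mean inhibition reaches the set limit but some replicate falls short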;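 further: 0% = DMSO neutral controls and 100% = 20 µM radicicol positive controls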
CSC inhib – blocks cancer stem cells; cancer stem cell-like cells viability, luminescence; inhibition, % at 7.5 µM; 300,000 tested, 1.1% active; in the data active means inhibition above about 75%; inconclusive means no clear call, values can overlap the other calls; tested in HMLE shEcad cells
An asterisk follows results filed as active; ? = inconclusive; · = no result shown.

SMILES	Beta cell apopt	SKKanGAS inh	T cruzi inh	HIF act	PfHsp90 yeast 2	CSC inhib
C=CCc1cc(Cl)ccc1OCCCn1ccnc1	3	30	57*	-2	3	3
CC(=O)c1ccc2c(c1)CC1(C2)Cc2cc3c(cc2C1)C(=O)CC3 (stereo not drawn)	·	·	·	·	-30	·
Cc1ccc(S(=O)(=O)N(CC(=O)NCc2ccncc2)Cc2ccc(F)cc2)cc1	3	-8	14	-1	4	-7
CC(=O)C(C)n1c(CN2CCN(C(=O)c3ccco3)CC2)nc2c1c(=O)n(C)c(=O)n2C (stereo not drawn)	-3	3	-10	0	-4	-9
CCOC(=O)c1cnc(-n2nc(C)cc2C)nc1NCc1ccccc1	99*	89*	62*	0	4	18
O=C(c1ccc(Cl)cc1)c1cccc(O)c1	·	·	·	·	11	·
FC(F)(F)c1cnc(N2CCCN(C(=S)Nc3ccccc3)CC2)c(Cl)c1	-13	27	9	0	-22	10
O=C(N/N=C/c1c[nH]c2ccccc12)C1CC1(c1ccccc1)c1ccccc1 (stereo not drawn)	13	60*	2	0	22	79*
Cc1nc2sccn2c(=O)c1S(=O)(=O)N1CCN(c2cccc(Cl)c2)CC1	1	-3	10	0	-13	6
O=C(Nc1nccs1)c1ccc(-c2ccc(F)c(Cl)c2)o1	2	75*	17	4	6	17
O=C(N=Nc1c(O)[nH]c2ccc(Br)cc12)c1cc(-c2cccs2)nc2ccccc12	·	27	56*	0	-11	·
CC1=C(C(=O)O)N2C(=O)C(NC(=O)c3ccn(C)n3)C2SC1 (stereo not drawn)	22	-4	-26	0	-14	19
COc1cc(CNc2ccc(O)cc2)cc(Br)c1OCc1ccccc1	29	4	-32	-2	3	59
OC(C#CCN1CCCC1)(c1ccccc1)c1cccnc1 (stereo not drawn)	-5	-1	42	1	-32	-1
C(=N\Nc1ncnc2sc3c(c12)CCC3)/c1cccs1	96*	?	41	3	27	94*
COc1ccc(C(=O)NC(=S)NNC(=O)[C@H]2C[C@@H]2c2ccccc2)cc1OC	18	102*	-11	0	-7	29
Cc1cccc(C(=O)OCC(=O)N2CCCCCC2)c1	-2	·	·	·	-5	-19
O=c1cc(CSc2ccc(Cl)cc2)nc(-c2ccccn2)[nH]1	80*	97*	59*	7	105*	94*
COC(=O)NC(=S)Nc1ccc(Oc2ccc(Cl)cc2)c(Cl)c1	·	-6	74*	0	-6	·
CCOc1ccccc1NC(=O)c1sc2nc(C)nc(N3CCOCC3)c2c1C	-10	9	11	0	1	-8
CC1CCCN(C(=O)C(=O)c2cn(CC(=O)N3CCCCCC3)c3ccccc23)C1 (stereo not drawn)	0	12	62*	0	-13	·
Cc1ccc(-n2cc(CN3CCN(Cc4nccn4C)CC3)c(-c3cccc(C)c3)n2)cc1	-1	6	41	0	2	9
COc1ccc(NC(=O)c2cccs2)cn1	-3	4	4	19*	-6	-1
N#Cc1ccccc1CSc1nc2ccsc2c(=O)n1Cc1ccccn1	6	5	11	1	-91	·
Nc1c(C(=O)Nc2ccc(S(=O)(=O)N3CCCC3)cc2)sc2nc3cc4c(cc3cc12)CCC4	100*	7	35	0	-47	6
SMILES	Beta cell apopt	SKKanGAS inh	T cruzi inh	HIF act	PfHsp90 yeast 2	CSC inhib
COc1ccc(-c2nc(CN3CCN(Cc4cccc(Cl)c4)CC3)c(C)o2)cc1	-3	0	56*	0	-19	-11
O=Cc1cc2ccccc2nc1SCc1ccc(Cl)c(Cl)c1	57	45	4	0	-56	94*
Fc1ccc(C2c3[nH]c4ccccc4c3CCN2Cc2cccn2-c2ncccn2)cc1 (stereo not drawn)	4	3	70*	-1	-19	-8
O=S(=O)(c1ccc2ccccc2c1)N1CCC(c2nc(-c3ccncc3)no2)CC1	17	1	71*	0	-2	60
CCNC(=S)NCc1ccc(OC)c(OC)c1	-8	-3	-11	0	3	-6
Cc1ccc(C)c(-c2csc(NC(=O)c3cnccn3)n2)c1	3	37	93*	-1	-2	14
COc1ccc(C(=O)NNC2=C(C(=O)C(F)(F)F)CCC2)cc1	1	5	-11	1	3	10
CC1(C)Cc2c(c(N3CCOCC3)nc3sc4c(NCc5ccccc5)nnnc4c23)CS1	8	14	62*	0	-14	8
COc1ccccc1/C=C1\SC(=S)N(CCC(=O)NCCCn2ccnc2)C1=O	·	-4	0	0	6	100*
CCCC1(c2ccccc2)NC(=O)N(CC(=O)NCc2ccc(C)cc2)C1=O (stereo not drawn)	0	7	-8	0	0	2
Cc1nnc(SCC(=O)NC2CCCC2)n1C(C)C	0	-5	-2	0	-1	-4
Cc1ccc(C)c2[nH]c(=O)c(CN(Cc3nnnn3C3CCCCC3)CC3CCCO3)cc12 (stereo not drawn)	-3	12	26	0	-78	-13
Cc1cccc(NC(=O)C2CCN(C(=O)c3ccc(Cl)cc3)CC2)n1	-2	7	-13	0	·	·
CCCN(CCC)CCNC(=O)c1cc2c(-c3ccc(Cl)cc3)nn(C)c2s1	53	0	53	1	0	102*
NC(=O)NC(Cc1ccccc1)C(=O)NNC(=O)COc1ccccc1Cl (stereo not drawn)	-5	·	·	·	-36	-19
CNCc1ccccc1Sc1ccc(O)c(O)c1	-1	5	31	0	13	85*
Cc1nc2c(C(=O)NCc3ccco3)cnn2c(C)c1Cc1ccc(F)cc1Cl	6	7	74*	0	·	1
OC(CN1c2ccccc2Sc2ccccc21)Cn1nnc2ccccc21 (stereo not drawn)	5	20	-1	1	-16	34
O=[N+]([O-])c1cc(CN2CCN(c3ccccc3)CC2)c(O)c2ncccc12	95*	?	58*	9	7	-5
O=C(COC(=O)C1CCC1)Nc1ccccc1Sc1ccccc1	-12	-5	2	0	-21	0
O=C(CCO)c1ccc(O)cc1	-4	3	-31	0	18	-8
CC/C(=N\NC(=S)Nc1cc(C)ccc1C)c1ccc(OC(F)F)cc1	2	69*	24	0	-15	26
O=C(O)c1ccc(N/N=C/C=C/c2ccccc2[N+](=O)[O-])cc1	-3	17	-4	1	-12	5
COc1ccccc1NC(c1cccnc1)c1ccc2cccnc2c1O (stereo not drawn)	14	5	40	12*	10	40
O=C(NCC(c1cccnc1)N1CCN(c2ccc(F)cc2)CC1)OCc1ccccc1 (stereo not drawn)	1	2	60*	0	16	4
CCOC(=O)c1ccc(NC(=O)N2CCN(C(=O)C3CCCO3)CC2)cc1 (stereo not drawn)	-2	3	-11	1	3	·

Screening results as filed in PubChem BioAssay.
